Data published in publication PMC9293090 (Journal of Neurochemistry, 2021).

What was measured:
[1] = tested on: GlcSph; conditions: clinical trial, therapeutic dose; ref Mistry et al., 2017; cited from earlier work
[2] = tested on: GlcCer; conditions: ref Larsen et al., 2012; cited from earlier work
[3] = biological target: T1, GCS (Homo sapiens, UniProt Q16739); test: Affinity selection mass spectrometry; assay type: binding
T1 sequence (Q16739 1-394): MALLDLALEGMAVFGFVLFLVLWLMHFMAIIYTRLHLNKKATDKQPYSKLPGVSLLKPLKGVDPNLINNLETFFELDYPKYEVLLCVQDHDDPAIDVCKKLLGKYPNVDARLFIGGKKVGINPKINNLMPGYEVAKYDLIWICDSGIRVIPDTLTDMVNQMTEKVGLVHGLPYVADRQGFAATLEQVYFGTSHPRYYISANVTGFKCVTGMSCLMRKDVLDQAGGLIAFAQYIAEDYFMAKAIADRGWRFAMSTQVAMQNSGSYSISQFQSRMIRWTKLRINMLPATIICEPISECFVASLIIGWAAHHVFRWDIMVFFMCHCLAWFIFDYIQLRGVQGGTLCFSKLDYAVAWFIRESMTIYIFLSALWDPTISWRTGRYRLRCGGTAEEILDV
Outline: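 Compound at various concentrations was incubated 60 min at 20-25°C with 10 μg/ml GCS-expressing microsomal protein in 20 mM Tris–HCl pH 7.5, 1 mM DTT, 0.01% Tween20, plus 200 μM UDP-glucose, 70 μM C8-ceramide, or neither. Bound and free compound were separated by […] through Sephadex G50-Fine. The eluent was denatured with 70% acetonitrile, and compound was quantified by LC/MS. Specific binding = counts with GCS minus counts without GCS.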

[4] = biological target: T1, GCS; test: Steady-state kinetic GCS competition experiment; assay type: biochemical; conditions: for K m / V max: for UDP-glucose, fixed ceramide 7.4 μM; for inhibition mode of GCS against UDP-glucose: various UDP-glucose concentrations; for inhibition mode of GCS against ceramide: various ceramide concentrations
[5] = presence of UDP-glucose (200 μM)

| Structure (SMILES) | reduction of GlcSph concentration in the plasma [1] [%] | effect on the GlcCer level in the brain [2] | binding to GCS by AS-MS ([3]; absence of UDP-glucose) | binding to GCS by AS-MS [3, 5] | K m [4] [µM] | V max [4] [µmol/min] | inhibition mode of GCS against UDP-glucose [4] | inhibition mode of GCS against ceramide [4] |
| --- | --- | --- | --- | --- | --- | --- | --- | --- |
| CCCCCCCC(=O)N[C@H](CN1CCCC1)[C@H](O)c1ccc2c(c1)OCCO2 [Eliglustat] | 40 | no significant effect | not detected | bind GCS | 2.37 ± 0.11 | 37.60 ± 0.45 | uncompetitive | noncompetitive |
| CC(C)(NC(=O)O[C@@H]1CN2CCC1CC2)c1csc(-c2ccc(F)cc2)n1 [Venglustat] |  |  | not detected | bind GCS | 2.53 ± 0.09 | 38.58 ± 0.32 | uncompetitive | noncompetitive |
